From ChEMBL document CHEMBL4376870, “Structure-Activity Relationship in Pyrazolo[4,3-c]pyridines, First Inhibitors of PEX14-PEX5 Protein-Protein Interaction with Trypanocidal Activity” (J Med Chem, 2020)

Tests used:
[1] = Inhibition of biotinylated PEX5-derived ALSENWAQEFLA binding to Trypanosoma brucei N-terminal His-tagged PEX14 (21 to 84 residues) expressed in Escherichia coli BL21 by Alphascreen assay
In short: (§1)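 His-tagged PEX14 (21-84) at 3 nM with 10 nM biotinylated peptide in PBS containing 5 mg/mL BSA and 0.01% Tween-80; 5 µg/mL streptavidin donor and nickel chelate acceptor beads; 5% DMSO held constant.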

[2] = Inhibition of biotinylated PEX5-derived ALSENWAQEFLA binding to Trypanosoma cruzi N-terminal His-tagged PEX14 (21 to 84 residues) expressed in Escherichia coli BL21 by Alphascreen assay; in short: as §1
[3] = test system: Trypanosoma brucei brucei; assay: Antitrypanosomal activity against bloodstream form of Trypanosoma brucei brucei Lister 427 after 66 hrs by Resazurin dye-based fluorescence assay; type: functional, organism-based; settings: Lister 427, 66 h
HepG2 = assay: Cytotoxicity against human HepG2 cells assessed as reduction in cell viability measured after 66 hrs by resazurin dye based fluorescence assay; settings: HepG2, 66 h
[4] = target: Peroxisomal membrane protein PEX14 (Homo sapiens, UniProt O75381); assay: Inhibition of biotinylated PEX5-derived ALSENWAQEFLA binding to human N-terminal His-tagged PEX14 (21 to 84 residues) expressed in Escherichia coli BL21 by Alphascreen assay; in short: as §1
[5] = Selectivity index, ratio of EC50 for human HepG2 cells to EC50 for antitrypanosomal activity against bloodstream form of Trypanosoma brucei brucei Lister 427

Peroxisomal membrane protein PEX14, sequence (O75381 whole entry, stated change not applied, the tested form may be a part): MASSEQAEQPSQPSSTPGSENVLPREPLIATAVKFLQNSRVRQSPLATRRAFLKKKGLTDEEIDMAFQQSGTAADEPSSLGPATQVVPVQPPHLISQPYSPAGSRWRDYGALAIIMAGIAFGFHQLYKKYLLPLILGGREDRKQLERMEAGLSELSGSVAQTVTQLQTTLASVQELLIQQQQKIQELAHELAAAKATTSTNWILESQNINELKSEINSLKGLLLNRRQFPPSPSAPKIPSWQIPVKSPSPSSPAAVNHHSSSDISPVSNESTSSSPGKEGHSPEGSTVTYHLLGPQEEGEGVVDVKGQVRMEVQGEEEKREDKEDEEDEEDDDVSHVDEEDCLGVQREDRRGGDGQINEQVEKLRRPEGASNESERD

Row | SMILES | EC50 [1] [µM] | EC50 [2] [µM] | EC50 [3] [µM] | EC50 (HepG2) [µM] | EC50 [4] [µM] | selectivity ratio [5]
1 | COc1ccc(CN2CCc3nn4c(c3C2)CN(Cc2cccc3ccccc23)C4=O)c2ccccc12 | 103 | 448 | 5.61 | > 50 | > 1000 | > 8.9
2 | COc1ccc(CN2CCc3nn4c(c3C2)C(=O)N(Cc2cccc3ccccc23)CC4)c2ccccc12 | 49.2 | 463 | 6.42 | > 50 | > 1000 | > 7.8
3 | COc1ccc(CN2CCc3c(c(C(=O)NCc4cccc5ccccc45)nn3CCN3CCOCC3)C2)c2ccccc12 | 88.1 | 162 | 3.58 | 42 | 166 | 11.7
